Key:
[1] = Volume of distribution at steady state in Sprague-Dawley rat; type: ADME, organism-based; settings: in vivo, read-out: Vss
Method in brief: (§1)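 Male Sprague-Dawley rats were given single doses orally at 10 mg/kg in 0.5% Methocel and intravenously at 2 mg/kg in 10% Solutol. Plasma concentrations were followed to derive AUC (µM h), Cmax (µM), half-life (h), clearance (mL/min/kg), steady-state volume of distribution (L/kg) and oral bioavailability (%).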

[2] = Cmax in Sprague-Dawley rat at 2 mg/kg, iv; type: ADME, organism-based; set-up: dose 2 mg/kg, route intravenous; settings: in vivo; method in brief: as §1
[3] = Half life in Sprague-Dawley rat at 10 mg/kg, po; type: ADME, organism-based; set-up: dose 10 mg/kg, route oral; settings: in vivo; method in brief: as §1
[4] = target: Vascular endothelial growth factor receptor 2 (Homo sapiens, UniProt P35968); experiment: Inhibition of VEGFR2
Vascular endothelial growth factor receptor 2, sequence (P35968 whole entry): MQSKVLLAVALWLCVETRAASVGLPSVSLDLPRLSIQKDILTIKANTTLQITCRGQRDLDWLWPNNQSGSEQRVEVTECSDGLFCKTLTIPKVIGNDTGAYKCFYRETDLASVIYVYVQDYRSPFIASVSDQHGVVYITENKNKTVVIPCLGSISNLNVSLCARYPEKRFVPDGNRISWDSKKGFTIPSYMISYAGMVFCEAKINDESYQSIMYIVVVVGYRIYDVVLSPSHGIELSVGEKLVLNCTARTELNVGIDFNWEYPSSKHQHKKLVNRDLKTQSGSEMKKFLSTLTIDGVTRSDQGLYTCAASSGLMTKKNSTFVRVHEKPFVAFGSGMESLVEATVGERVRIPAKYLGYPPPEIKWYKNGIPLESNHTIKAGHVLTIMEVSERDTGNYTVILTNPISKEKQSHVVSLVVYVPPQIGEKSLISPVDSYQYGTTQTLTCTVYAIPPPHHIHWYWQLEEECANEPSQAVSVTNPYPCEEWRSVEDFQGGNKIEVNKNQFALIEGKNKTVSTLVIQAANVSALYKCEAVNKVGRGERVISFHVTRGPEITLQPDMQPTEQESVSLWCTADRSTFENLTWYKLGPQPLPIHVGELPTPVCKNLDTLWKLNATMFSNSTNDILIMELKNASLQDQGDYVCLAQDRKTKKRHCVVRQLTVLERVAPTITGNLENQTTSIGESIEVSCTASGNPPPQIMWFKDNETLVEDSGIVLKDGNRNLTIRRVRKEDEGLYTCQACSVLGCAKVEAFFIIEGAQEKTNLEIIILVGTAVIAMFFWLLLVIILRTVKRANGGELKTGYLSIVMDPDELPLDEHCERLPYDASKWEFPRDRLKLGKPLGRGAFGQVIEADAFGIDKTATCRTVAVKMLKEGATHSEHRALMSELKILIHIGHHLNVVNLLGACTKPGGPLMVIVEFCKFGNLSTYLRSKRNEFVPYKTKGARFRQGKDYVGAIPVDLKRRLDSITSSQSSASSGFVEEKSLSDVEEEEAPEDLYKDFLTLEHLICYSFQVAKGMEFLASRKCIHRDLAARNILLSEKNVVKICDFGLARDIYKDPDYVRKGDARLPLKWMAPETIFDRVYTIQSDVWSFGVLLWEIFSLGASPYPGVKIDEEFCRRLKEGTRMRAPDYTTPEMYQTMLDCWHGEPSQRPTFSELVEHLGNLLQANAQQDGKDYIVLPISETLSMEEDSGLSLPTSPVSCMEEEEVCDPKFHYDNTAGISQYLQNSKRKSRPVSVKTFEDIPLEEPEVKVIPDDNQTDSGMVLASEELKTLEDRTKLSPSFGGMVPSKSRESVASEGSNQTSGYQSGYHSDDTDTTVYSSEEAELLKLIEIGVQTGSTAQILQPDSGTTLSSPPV

[5] = Cmax in Sprague-Dawley rat at 10 mg/kg, po; type: ADME, organism-based; set-up: dose 10 mg/kg, route oral; settings: in vivo; method in brief: as §1
[6] = Bioavailability in Sprague-Dawley rat at 10 mg/kg, po; type: ADME, organism-based; settings: in vivo; method in brief: as §1
[7] = AUC in Sprague-Dawley rat at 10 mg/kg, po; type: ADME, organism-based; set-up: dose 10 mg/kg, route oral; settings: plasma; method in brief: as §1
[8] = AUC in Sprague-Dawley rat at 2 mg/kg, iv; type: ADME, organism-based; set-up: dose 2 mg/kg, route intravenous; settings: plasma; method in brief: as §1
[9] = test system: HeLa; experiment: Antiproliferative activity against human HeLa cells; type: functional, cell-based
[10] = target: Cyclin-dependent kinase 1 (Homo sapiens, UniProt P06493); experiment: Inhibition of CDK1
Cyclin-dependent kinase 1, sequence (P06493 whole entry): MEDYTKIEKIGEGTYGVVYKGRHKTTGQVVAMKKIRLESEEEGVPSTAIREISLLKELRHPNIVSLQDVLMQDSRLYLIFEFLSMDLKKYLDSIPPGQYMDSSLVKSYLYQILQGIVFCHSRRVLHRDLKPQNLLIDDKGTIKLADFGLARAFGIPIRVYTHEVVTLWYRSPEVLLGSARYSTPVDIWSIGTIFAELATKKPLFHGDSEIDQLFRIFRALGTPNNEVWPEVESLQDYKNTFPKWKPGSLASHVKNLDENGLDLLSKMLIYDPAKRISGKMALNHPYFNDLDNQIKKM

[11] = Clearance in Sprague-Dawley rat; type: ADME, organism-based; settings: in vivo; method in brief: as §1
[12] = test system: HCT-116; experiment: Antiproliferative activity against human HCT116 cells; type: functional, cell-based
[13] = Half life in Sprague-Dawley rat at 2 mg/kg, iv; type: ADME, organism-based; set-up: dose 2 mg/kg, route intravenous; settings: in vivo; method in brief: as §1
[14] = test system: A-375; experiment: Antiproliferative activity against human A375 cells; type: functional, cell-based

Vd [1] | Cmax [2] | half-life [3] | IC50 [4] | Cmax [5] | bioavailability [6] | AUC [7] | AUC [8] | IC50 [9] | IC50 [10] | clearance [11] | IC50 [12] | half-life [13] | IC50 [14] | SMILES
10.7 L/kg | 1430 nM | 4.5 h | 0.069 µM | 1110 nM | 55% | 7.65 µM·h | 2.77 µM·h | 2.92 µM | 0.687 µM | 34 mL/min/kg | 1.6 µM | 4.9 h | 1.37 µM | CC(C)(N)c1ccc(-c2nc(Nc3ccc(CCO)cc3)ncc2Cl)cc1
– | – | – | 0.026 µM | – | – | – | – | 0.339 µM | 0.808 µM | – | 0.359 µM | – | 0.247 µM | CC(C)(N)c1ccc(-c2nc(Nc3ccc(CCN4CCCC4)cc3)ncc2Cl)cc1
– | – | – | 0.148 µM | – | – | – | – | 3.01 µM | 2.77 µM | – | 3.22 µM | – | 3.17 µM | CC(C)(N)c1ccc(-c2nc(Nc3ccc(CCN4CCOCC4)cc3)ncc2Cl)cc1
– | – | – | 0.314 µM | – | – | – | – | 3.06 µM | 0.781 µM | – | 3.76 µM | – | 3.97 µM | CN(C)CCc1ccc(Nc2ncc(Cl)c(-c3n[nH]c4ccccc34)n2)cc1
– | – | – | 0.007 µM | – | – | – | – | 3.33 µM | 0.18 µM | – | 3.05 µM | – | 3.93 µM | CN1CCN(CCc2ccc(Nc3ncc(Cl)c(-c4c[nH]c5ccccc45)n3)cc2)CC1
16.3 L/kg | 670 nM | 2.6 h | 0.016 µM | 720 nM | 70% | 5.74 µM·h | 1.63 µM·h | 0.973 µM | 1.54 µM | 51 mL/min/kg | 1.68 µM | 3.9 h | 1.97 µM | Clc1cnc(Nc2ccc(CCN3CCCC3)cc2)nc1-c1ccc2cc[nH]c2c1
– | – | – | 0.159 µM | – | – | – | – | 1.24 µM | 0.461 µM | – | 0.228 µM | – | 0.016 µM | CN(C)CCc1ccc(Nc2ncc(Cl)c(-c3cccs3)n2)cc1
– | – | – | 0.348 µM | – | – | – | – | 3.35 µM | 1.04 µM | – | 3.69 µM | – | 2.61 µM | CC(C)(N)c1ccc(-c2nc(Nc3cccc(Br)c3)ncc2Cl)cc1
– | – | – | 0.797 µM | – | – | – | – | 0.431 µM | 0.439 µM | – | 0.391 µM | – | 0.399 µM | Cc1nc(C)c(-c2nc(Nc3ccc(CCN(C)C)cc3)ncc2Cl)s1
– | – | – | 0.007 µM | – | – | – | – | 0.075 µM | 0.048 µM | – | 0.084 µM | – | 0.05 µM | CN(C)CCc1ccc(Nc2ncc(Cl)c(-c3c[nH]c4ccccc34)n2)cc1
– | – | – | 0.103 µM | – | – | – | – | 0.596 µM | 0.847 µM | – | 0.321 µM | – | 0.03 µM | CN(C)CCc1ccc(Nc2ncc(Cl)c(-c3ccc4[nH]ccc4c3)n2)cc1
– | – | – | 0.015 µM | – | – | – | – | 0.472 µM | 1.77 µM | – | 0.446 µM | – | 0.336 µM | CN(C)CCc1ccc(Nc2ncc(Cl)c(-c3ccc4cc[nH]c4c3)n2)cc1
– | – | – | 0.455 µM | – | – | – | – | 1.29 µM | 0.334 µM | – | 0.47 µM | – | 0.774 µM | CN(C)CCc1ccc(Nc2ncc(Cl)c(-c3cccc4cc[nH]c34)n2)cc1
– | – | – | 0.076 µM | – | – | – | – | 0.811 µM | 1.61 µM | – | 1.3 µM | – | 0.868 µM | CN1CCN(CCc2ccc(Nc3ncc(Cl)c(-c4ccc(C(C)(C)N)cc4)n3)cc2)CC1
– | – | – | 0.216 µM | – | – | – | – | 0.292 µM | 0.54 µM | – | 0.084 µM | – | 0.21 µM | CN(C)CCc1ccc(Nc2ncc(Cl)c(-c3cccc4[nH]ccc34)n2)cc1
– | – | – | 0.033 µM | – | – | – | – | 0.542 µM | 1.06 µM | – | 0.885 µM | – | 0.175 µM | CNCCc1ccc(Nc2ncc(Cl)c(-c3ccc(C(C)(C)N)cc3)n2)cc1
– | – | – | 0.019 µM | – | – | – | – | 0.5 µM | 1.14 µM | – | 1.68 µM | – | 0.163 µM | CN(C)CCc1ccc(Nc2ncc(Cl)c(-c3ccc(C(C)(C)N)cc3)n2)cc1
10.1 L/kg | 960 nM | 4.6 h | 0.037 µM | 590 nM | 40% | 6.12 µM·h | 3.06 µM·h | 2.08 µM | 1.24 µM | 25 mL/min/kg | 2.45 µM | 5.8 h | 2.57 µM | CCN1CCN(CCc2ccc(Nc3ncc(Cl)c(-c4ccc5cc[nH]c5c4)n3)cc2)CC1

Reference: ChEMBL document CHEMBL1147841, “Synthesis and biological study of 2-amino-4-aryl-5-chloropyrimidine analogues as inhibitors of VEGFR-2 and cyclin dependent kinase 1 (CDK1)” (Bioorg Med Chem Lett, 2007)
